Experimental data from ChEMBL document CHEMBL1122233, “Antihypertensive 9-substituted 1-oxa-4,9-diazaspiro[5.5]undecan-3-ones” (J Med Chem, 1983).
The source made the active and inactive calls. The calls are words filed in the database; no cut-off is given here.

Columns and labels:
Rattus norvegicus [1] = experiment: Percentage fall in systolic blood pressure after 4 hr at 25 mg/kg given perorally; format: functional, Artery; conditions: route oral
Method in brief: (§1)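 Male Okamoto-Aoki spontaneously hypertensive rats, trained, in groups of four matched for mean systolic pressure; five treated groups and one vehicle control run concurrently. Oral dosing in water (solution or suspension, 0.1 mL/10 g) on two consecutive mornings. On day 2, rats were restrained at 30.0 ± 1.0 °C and tail-cuff systolic pressure recorded at 1–4 h; percent fall versus control, 1-tail t test, p ≤ 0.05.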

Rattus norvegicus [2] = experiment: (§2) Percentage fall in systolic blood pressure after 1 hr at 12.5 mg/kg given perorally; format: functional, Artery; conditions: route oral
Method in brief: (§3)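 Male Okamoto-Aoki SHR, four per group, with a concurrent vehicle control group. Oral dosing in water (0.1 mL/10 g) on two consecutive mornings. After the day-2 dose, rats were restrained in a 30 °C chamber. Tail-cuff systolic pressure was taken at 1-4 h from four traces per rat. Result is % decrease versus control mean, by 1-tailed t test, p ≤ 0.05.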

Rattus norvegicus [3] = experiment: (§4) Percentage fall in systolic blood pressure after 2 hr at 12.5 mg/kg given perorally; format: functional, Artery; conditions: route oral; method in brief: as §1
Rattus norvegicus [4] = experiment: (§5) Percentage fall in systolic blood pressure after 4 hr at 12.5 mg/kg given perorally; format: functional, Artery; conditions: route oral; method in brief: as §1
Rattus norvegicus [5] = experiment: Percentage fall in systolic blood pressure after 3 hr at 25 mg/kg given perorally; format: functional, Artery; conditions: route oral; method in brief: as §1
Rattus norvegicus [6] = experiment: Percentage fall in systolic blood pressure after 2 hr at 25 mg/kg given perorally; format: functional, Artery; conditions: route oral; method in brief: as §1
Rattus norvegicus [7] = experiment: Percentage fall in systolic blood pressure after 2 hours at 12.5 mg/kg given perorally; format: functional, Artery; conditions: route oral; method in brief: as §3
Rattus norvegicus [8] = experiment: Percentage fall in systolic blood pressure after 4 hours at 12.5 mg/kg given perorally; format: functional, Artery; conditions: route oral; method in brief: as §3
Rattus norvegicus [9] = experiment: Percentage fall in systolic blood pressure after 1 hours at 3.1 mg/kg given perorally; format: functional, Artery; conditions: route oral; method in brief: as §1
Rattus norvegicus [10] = experiment: Percentage fall in systolic blood pressure after 3 hours at 12.5 mg/kg given perorally; format: functional, Artery; conditions: route oral; method in brief: as §3
Rattus norvegicus [11] = experiment: Percentage fall in systolic blood pressure after 1 hours at 12.5 mg/kg given perorally; format: functional, Artery; conditions: route oral; method in brief: as §1
Rattus norvegicus [12] = experiment: Percentage fall in systolic blood pressure after 4 hours at 3.1 mg/kg given perorally; format: functional, organism-based; parameters: dose 3.1 mg/kg; conditions: Artery; method in brief: as §1
Rattus norvegicus [13] = experiment: Percentage fall in systolic blood pressure after 3 hours at 3.1 mg/kg given perorally; format: functional, organism-based; parameters: dose 3.1 mg/kg; conditions: Artery; method in brief: as §1
Rattus norvegicus [14] = experiment: Percentage fall in systolic blood pressure after 2 hours at 3.1 mg/kg given perorally; format: functional, Artery; conditions: route oral; method in brief: as §1
[15] = target: T1, Adrenergic receptor alpha-1 (Rattus norvegicus, UniProt P15823+P23944+P43140); experiment: Affinity for alpha-1 adrenoceptor of rat cerebral cortex was determined by ligand binding using [3H]prazosin.; format: tissue-based
T1 sequence (P15823 whole entry): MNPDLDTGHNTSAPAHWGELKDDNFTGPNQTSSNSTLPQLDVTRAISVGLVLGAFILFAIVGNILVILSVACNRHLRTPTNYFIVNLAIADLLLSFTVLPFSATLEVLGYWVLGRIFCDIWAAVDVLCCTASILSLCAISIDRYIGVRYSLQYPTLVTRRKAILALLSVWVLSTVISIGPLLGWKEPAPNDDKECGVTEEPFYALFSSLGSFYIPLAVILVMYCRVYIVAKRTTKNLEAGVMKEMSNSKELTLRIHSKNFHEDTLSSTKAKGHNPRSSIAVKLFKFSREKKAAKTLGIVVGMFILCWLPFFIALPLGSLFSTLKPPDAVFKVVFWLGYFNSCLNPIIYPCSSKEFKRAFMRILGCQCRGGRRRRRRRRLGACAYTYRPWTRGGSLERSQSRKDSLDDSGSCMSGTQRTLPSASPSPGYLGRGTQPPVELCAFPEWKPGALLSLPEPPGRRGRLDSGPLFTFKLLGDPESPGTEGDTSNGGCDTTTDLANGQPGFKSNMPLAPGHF
T1 sequence (P23944 whole entry): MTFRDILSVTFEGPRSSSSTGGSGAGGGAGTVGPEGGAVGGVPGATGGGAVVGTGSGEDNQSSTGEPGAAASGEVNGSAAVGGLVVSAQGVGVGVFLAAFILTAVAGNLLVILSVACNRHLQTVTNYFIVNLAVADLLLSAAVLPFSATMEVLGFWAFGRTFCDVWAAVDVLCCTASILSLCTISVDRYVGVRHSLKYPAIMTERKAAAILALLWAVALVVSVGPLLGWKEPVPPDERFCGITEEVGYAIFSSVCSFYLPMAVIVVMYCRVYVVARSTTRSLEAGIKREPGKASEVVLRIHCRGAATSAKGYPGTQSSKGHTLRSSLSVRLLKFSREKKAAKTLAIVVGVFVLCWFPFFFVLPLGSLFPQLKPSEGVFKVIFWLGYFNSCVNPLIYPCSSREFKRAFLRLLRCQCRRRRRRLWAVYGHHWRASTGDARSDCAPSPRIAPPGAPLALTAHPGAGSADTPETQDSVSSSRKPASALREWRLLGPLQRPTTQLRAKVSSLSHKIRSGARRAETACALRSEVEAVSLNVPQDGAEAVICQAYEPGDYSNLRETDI
T1 sequence (P43140 whole entry): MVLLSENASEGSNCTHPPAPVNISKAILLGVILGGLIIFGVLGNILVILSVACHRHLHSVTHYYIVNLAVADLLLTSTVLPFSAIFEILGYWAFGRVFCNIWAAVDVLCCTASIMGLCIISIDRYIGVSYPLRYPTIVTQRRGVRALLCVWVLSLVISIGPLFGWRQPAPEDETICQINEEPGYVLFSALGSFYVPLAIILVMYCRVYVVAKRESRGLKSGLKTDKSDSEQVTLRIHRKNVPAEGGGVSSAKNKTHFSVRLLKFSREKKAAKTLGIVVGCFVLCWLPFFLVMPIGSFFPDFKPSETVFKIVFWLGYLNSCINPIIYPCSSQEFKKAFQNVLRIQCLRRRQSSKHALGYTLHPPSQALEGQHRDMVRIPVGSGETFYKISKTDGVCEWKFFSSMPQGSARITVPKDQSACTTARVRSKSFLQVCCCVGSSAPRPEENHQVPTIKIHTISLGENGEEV
Method in brief: (§6)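 Washed rat cerebral cortex membranes (homogenised in 50 mM Tris-HCl pH 7.8, pelleted at 48000g, washed 3 times) at 2.5 mg/mL protein. […] Ice-cold buffer stop, then filtration. Nonspecific binding defined with 200 μmol norepinephrine. KI from IC50 by Cheng-Prusoff, given as negative log.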

Rattus norvegicus [16] = experiment: as §2; format: functional, organism-based; parameters: dose 12.5 mg/kg; conditions: Artery; method in brief: as §1
Rattus norvegicus [17] = experiment: Percentage fall in systolic blood pressure after 1 hr at 25 mg/kg given perorally; format: functional, Artery; conditions: route oral; method in brief: as §1
Rattus norvegicus [18] = experiment: as §4; format: functional, organism-based; parameters: dose 12.5 mg/kg; conditions: Artery; method in brief: as §1
[19] = target: T2, Adrenergic receptor alpha-2 (Rattus norvegicus, UniProt P22086+P19328+P22909); experiment: Affinity for alpha-2 adrenergic receptor of rat cerebral cortex was determined by ligand binding using [3H]yohimbine.; format: tissue-based; method in brief: as §6
T2 sequence (P22086 whole entry): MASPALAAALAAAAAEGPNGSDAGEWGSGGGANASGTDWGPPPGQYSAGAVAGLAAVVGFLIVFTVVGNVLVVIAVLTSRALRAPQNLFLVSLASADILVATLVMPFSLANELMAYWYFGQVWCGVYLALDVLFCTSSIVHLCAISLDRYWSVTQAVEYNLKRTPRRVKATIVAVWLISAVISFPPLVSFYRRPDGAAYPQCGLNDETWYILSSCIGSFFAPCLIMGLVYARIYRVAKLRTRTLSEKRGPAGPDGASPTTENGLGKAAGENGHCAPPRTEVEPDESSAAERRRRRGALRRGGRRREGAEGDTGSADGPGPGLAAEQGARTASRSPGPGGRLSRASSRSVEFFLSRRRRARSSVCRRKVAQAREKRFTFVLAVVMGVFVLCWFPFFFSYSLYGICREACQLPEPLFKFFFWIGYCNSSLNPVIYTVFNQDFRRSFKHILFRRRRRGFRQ
T2 sequence (P19328 whole entry): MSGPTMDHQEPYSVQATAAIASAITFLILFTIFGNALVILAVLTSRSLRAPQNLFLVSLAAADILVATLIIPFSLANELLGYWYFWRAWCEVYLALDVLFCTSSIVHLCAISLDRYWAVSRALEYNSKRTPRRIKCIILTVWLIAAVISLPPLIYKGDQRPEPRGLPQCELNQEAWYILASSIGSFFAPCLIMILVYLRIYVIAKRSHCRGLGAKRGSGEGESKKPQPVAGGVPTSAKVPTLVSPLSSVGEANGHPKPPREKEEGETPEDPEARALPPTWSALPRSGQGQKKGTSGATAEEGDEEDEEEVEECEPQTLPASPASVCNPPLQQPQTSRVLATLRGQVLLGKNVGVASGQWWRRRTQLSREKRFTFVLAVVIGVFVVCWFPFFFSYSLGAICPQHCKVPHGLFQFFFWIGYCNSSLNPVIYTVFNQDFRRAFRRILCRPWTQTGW
T2 sequence (P22909 whole entry): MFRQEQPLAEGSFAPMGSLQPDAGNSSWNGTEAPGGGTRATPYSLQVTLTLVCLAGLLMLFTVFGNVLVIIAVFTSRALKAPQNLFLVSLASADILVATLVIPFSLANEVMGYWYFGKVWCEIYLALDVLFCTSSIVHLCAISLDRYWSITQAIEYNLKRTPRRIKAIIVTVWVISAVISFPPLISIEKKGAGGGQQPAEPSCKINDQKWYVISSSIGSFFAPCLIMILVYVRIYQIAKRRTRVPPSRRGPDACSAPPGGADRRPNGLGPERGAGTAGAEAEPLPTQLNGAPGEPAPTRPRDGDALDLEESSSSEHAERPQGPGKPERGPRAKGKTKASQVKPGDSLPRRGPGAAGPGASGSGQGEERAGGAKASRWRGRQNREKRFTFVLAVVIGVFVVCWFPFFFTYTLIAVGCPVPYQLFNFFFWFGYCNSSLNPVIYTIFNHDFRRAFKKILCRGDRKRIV

Rattus norvegicus [20] = experiment: as §5; format: functional, organism-based; parameters: dose 12.5 mg/kg; conditions: Artery; method in brief: as §1
Rattus norvegicus [21] = experiment: Percentage fall in systolic blood pressure after 3 hr at 12.5 mg/kg given perorally; format: functional, organism-based; parameters: dose 12.5 mg/kg; conditions: Artery; method in brief: as §1

`CN1CC2(CCN(CC(O)C3COc4ccccc4O3)CC2)OCC1=O` (stereo in doubt; 61) was tested, and the “Decrease in SBP” value (Rattus norvegicus [1]) was 40%, the “Decrease in SBP” value (Rattus norvegicus [2]) was 25% and the “Decrease in SBP” value (Rattus norvegicus [3]) was 22%. The “Decrease in SBP” value (Rattus norvegicus [4]) was 19%, the “Decrease in SBP” value (Rattus norvegicus [5]; 25 mg/kg) was 40% and the “Decrease in SBP” value (Rattus norvegicus [6]; 25 mg/kg) was 36%.
With `CN1CC2(CCN(CCCC(=O)c3ccc(F)cc3)CC2)OCC1=O` the “Decrease in SBP” value (Rattus norvegicus [7]) was 37%, the “Decrease in SBP” value (Rattus norvegicus [8]) was 19% and the “Decrease in SBP” value (Rattus norvegicus [9]) was 26%. For the same molecule, the “Decrease in SBP” value (Rattus norvegicus [10]) was 25%, the “Decrease in SBP” value (Rattus norvegicus [11]) was 46% and the “Decrease in SBP” value (Rattus norvegicus [12]) was “Not significant”. For the same molecule, the “Decrease in SBP” value (Rattus norvegicus [13]) was “Not significant” and the “Decrease in SBP” value (Rattus norvegicus [14]) was 27%.
With `O=C(NC1CCN(CCc2c[nH]c3ccccc23)CC1)c1ccccc1` [INDORAMIN] the “Decrease in SBP” value (Rattus norvegicus [1]) was 30%, the “-Log Ki” value [15] was 7.61 and the “Decrease in SBP” value (Rattus norvegicus [16]) was “inactive”. The “Decrease in SBP” value (Rattus norvegicus [17]) was 27%, the “Decrease in SBP” value (Rattus norvegicus [18]) was “inactive” and the “Decrease in SBP” value (Rattus norvegicus [5]) was 34%. For the same molecule, the “Decrease in SBP” value (Rattus norvegicus [6]) was 28%, the “-Log Ki” value [19] was 4.92 and the “Decrease in SBP” value (Rattus norvegicus [20]) was “inactive”. The “Decrease in SBP” value (Rattus norvegicus [21]) was “inactive”.
